Assay [1] deals with T1, Delta-type opioid receptor (Homo sapiens, UniProt P41143). Put plainly: Inverse agonist activity at human cloned delta opioid receptor expressed in CHO cells assessed as […] [35S]GTP-gamma-S binding in presence of 1 uM GDP relative to control. The class given is functional, cell-based. More on the design: scale not given: the % may be the effect or the level left. A general note: GTPγS is a poorly hydrolysed GTP analogue; its binding reports G protein activation.

Assay [2] has as its target Mu-type opioid receptor (Homo sapiens) (UniProt P35372). Kind of assay: Antagonist activity at human cloned mu opioid receptor expressed in CHO cells assessed as inhibition of DAMGO-stimulated [35S]GTP-gamma-S binding in presence of 10 uM GDP. The class given is functional, cell-based. The method in brief:
(§1)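 Membranes of CHO cells expressing cloned human receptor (0.4-0.6 pmol/mg), 20-40 µg protein, with 0.5 nM [³⁵S]GTPγS, 10 µM GDP final, 1% DMSO, in 20 mM Hepes pH 7.4, 100 mM NaCl, 10 mM MgCl₂; 1 h room temperature. Agonist curves (seven concentrations, 0.32-32 000 nM) ± one test concentration (µ 3-300, δ 1-50, κ 50-300 nM). Filtration over GF/B, scintillation counting; Ke as mean ± SE, ≥3 experiments.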

Assay [3] has as its target T1, Delta-type opioid receptor. Kind of assay: Antagonist activity at human cloned delta opioid receptor expressed in CHO cells assessed as inhibition of DPDPE-stimulated [35S]GTP-gamma-S binding in presence of 10 uM GDP. The class given is functional, cell-based. An outline of the steps:
as §1

Assay [4] addresses Kappa-type opioid receptor (Homo sapiens) (UniProt P41145). Kind of assay: Antagonist activity at human cloned kappa opioid receptor expressed in CHO cells assessed as inhibition of U69593-stimulated [35S]GTPgammaS binding in presence of 10 uM GDP. It is filed as functional, cell-based. The method in brief:
as §1

Assay [5] deals with Opioid receptors; mu & delta (Homo sapiens) (UniProt P41143+P35372). Put plainly: Selectivity for human cloned delta opioid receptor over mu opioid receptor. The class given is protein assay. An outline of the steps: (§2)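 Ratios of Ke values from [³⁵S]GTPγS antagonism assays at cloned human µ, δ and κ receptors in CHO membranes, each run with 10 µM GDP final against DAMGO, DPDPE or U69593 agonist curves.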

Assay [6] deals with Opioid receptors; delta & kappa (Homo sapiens) (UniProt P41145+P41143). Kind of assay: Selectivity for human cloned delta opioid receptor over kappa opioid receptor. The class given is protein assay. An outline of the steps: as §2
Assay [7] has as its target T1, Delta-type opioid receptor. Kind of assay: Agonist activity at delta opioid receptor at 31.6 uM. The class given is functional.
The target in assay [8] is Mu-type opioid receptor (Homo sapiens) (UniProt P35372). Kind of assay: Intrinsic activity at mu opioid receptor in presence of 1 uM GDP. It is filed as functional.
Assay [9] has as its target Kappa-type opioid receptor (Homo sapiens) (UniProt P41145). Kind of assay: Intrinsic activity at kappa opioid receptor in presence of 1 uM GDP. The class given is functional.
For assay [10], the target named is T1, Delta-type opioid receptor. Kind of assay: Inverse agonist activity at human cloned delta opioid receptor expressed in CHO cells assessed as […] [35S]GTP-gamma-S binding in presence of 1 uM GDP. The class given is functional, cell-based.

The source made the active and inactive calls. No cut-off for these calls is given here. Where a SMILES comes first, the peptide text is derived from it. [ ]: non-standard residue; d: D form. The star is where a group is joined. Tyr(Nα,Nα-allyl2) = C=CCN(CC=C)[C@@H](Cc1ccc(O)cc1)C(=O)*; Aib = CC(C)(N)C(=O)O

T1 sequence (P41143 whole entry): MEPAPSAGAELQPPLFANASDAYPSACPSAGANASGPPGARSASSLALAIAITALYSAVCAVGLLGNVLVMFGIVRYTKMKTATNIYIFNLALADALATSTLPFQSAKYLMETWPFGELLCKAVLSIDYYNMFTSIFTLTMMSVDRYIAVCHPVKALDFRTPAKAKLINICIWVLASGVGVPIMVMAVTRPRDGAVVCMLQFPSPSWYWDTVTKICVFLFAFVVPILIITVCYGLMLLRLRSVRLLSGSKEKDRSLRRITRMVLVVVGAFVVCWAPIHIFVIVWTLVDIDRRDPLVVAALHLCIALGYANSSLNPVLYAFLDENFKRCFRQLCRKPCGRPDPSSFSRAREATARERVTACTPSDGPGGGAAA
Opioid receptors; delta & kappa (Homo sapiens), sequence (P41143 whole entry, looked up): as the sequence (P41143 whole entry) above
Opioid receptors; delta & kappa (Homo sapiens), sequence (P41145 whole entry, looked up): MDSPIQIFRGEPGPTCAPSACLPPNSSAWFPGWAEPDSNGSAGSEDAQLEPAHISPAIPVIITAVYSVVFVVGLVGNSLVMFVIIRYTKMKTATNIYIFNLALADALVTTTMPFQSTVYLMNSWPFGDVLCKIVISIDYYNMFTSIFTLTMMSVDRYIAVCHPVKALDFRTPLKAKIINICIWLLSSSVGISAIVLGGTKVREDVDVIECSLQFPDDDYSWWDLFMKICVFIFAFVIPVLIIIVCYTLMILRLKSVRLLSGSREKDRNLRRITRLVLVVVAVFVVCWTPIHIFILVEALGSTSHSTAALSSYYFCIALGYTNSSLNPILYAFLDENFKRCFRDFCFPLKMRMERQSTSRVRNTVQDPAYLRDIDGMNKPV
Kappa-type opioid receptor (Homo sapiens), sequence (P41145 whole entry): as the sequence (P41145 whole entry, looked up) above
Opioid receptors; mu & delta (Homo sapiens), sequence (P35372 whole entry, looked up): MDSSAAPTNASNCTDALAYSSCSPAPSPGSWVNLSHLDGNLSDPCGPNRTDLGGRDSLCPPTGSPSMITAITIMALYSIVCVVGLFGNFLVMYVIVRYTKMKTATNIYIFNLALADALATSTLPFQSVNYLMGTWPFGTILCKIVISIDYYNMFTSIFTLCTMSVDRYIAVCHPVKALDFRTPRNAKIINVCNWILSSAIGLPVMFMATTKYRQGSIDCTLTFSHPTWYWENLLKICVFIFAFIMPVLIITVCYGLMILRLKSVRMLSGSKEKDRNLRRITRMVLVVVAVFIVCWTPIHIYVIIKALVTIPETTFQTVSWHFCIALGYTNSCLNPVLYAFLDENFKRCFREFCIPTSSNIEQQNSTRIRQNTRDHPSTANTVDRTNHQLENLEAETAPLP
Opioid receptors; mu & delta (Homo sapiens), sequence (P41143 whole entry, looked up): as the sequence (P41143 whole entry) above
Mu-type opioid receptor (Homo sapiens), sequence (P35372 whole entry): as the sequence (P35372 whole entry, looked up) above

Take `CC1CN(CCCc2ccccc2)[C@@H]2C[C@@H](NC(=O)C3(c4ccccc4)CCCC3)C[C@@]1(c1cccc(O)c1)C2` (single isomer, unassigned; (+)): the Activity in [1] is 70%. In addition, the Ke was 8.7 nM in assay [2], 0.15 nM in [3] and 17.9 nM in assay [4]. The Ratio Ke in assay [5] came to 58; in [6] it was 119. The result in assay [7], in assay [8] and in assay [9] was inactive. Further, the IC50 (as a rule, the concentration that inhibits the measured activity by half) in assay [10] was 1800 pM.
On to `Cc1ccccc1/C=C/CN1C[C@H](C)[C@@]2(c3cccc(O)c3)C[C@H](NC(=O)C3(c4ccccc4)CCCC3)C[C@@H]1C2`, for which the Activity in assay [1] amounted to 70%. The Ke was 2.51 nM in assay [2], 0.33 nM in [3] and 5.6 nM in assay [4]. For the same compound, the Ratio Ke was 7.6 in assay [5] and 22 in assay [6]. Further, the outcome in [7], in assay [8] and in assay [9] was inactive. In addition, the half-inhibitory concentration (IC50) in assay [10] stood at 500 pM.
On to `C=CCN(CC=C)[C@@H](Cc1ccc(O)cc1)C(=O)NC(C)(C)C(=O)NC(C)(C)C(=O)N[C@@H](Cc1ccccc1)C(=O)N[C@@H](CC(C)C)C(=O)O` ({Tyr(Nα,Nα-allyl2)}-[Aib][Aib]FL-OH), for which the Activity in assay [1] was determined as 75%. Moreover, the Ratio Ke was 5.3 in [5] and 43 in [6]. Also, the outcome in assay [7], in [8] and in assay [9] was inactive. For the same compound, the IC50 in assay [10] amounted to 83000 pM.
In the case of `C[C@H]1CN(CCCc2ccccc2)[C@@H]2C[C@@H](NC(=O)C3(c4cccc5ccccc45)CCCC3)C[C@@]1(c1cccc(O)c1)C2`, the Activity in assay [1] was found to be 46%. Further, the Ke in [2] turned out to be 27.2 nM; in assay [3] it was 1.42 nM; in assay [4] it was 43.6 nM. The Ratio Ke in assay [5] was determined as 19; in assay [6] it was 31. Also, the outcome in assay [7], in [8] and in assay [9] was inactive. Moreover, the IC50 in assay [10] was 16000 pM.
Consider `C[C@H]1CN(CCCc2ccccc2)[C@@H]2C[C@@H](NC(=O)C3(c4cccs4)CCCC3)C[C@@]1(c1cccc(O)c1)C2`, for which the Activity in [1] turned out to be 54%. Also, the Ke in assay [2] is 2.19 nM; in assay [3] it was 0.31 nM; in [4], 24 nM. In addition, the Ratio Ke in assay [5] came out at 7.1; in assay [6] it was 77. In addition, the result in assay [7], in [8] and in assay [9] was inactive. Moreover, the 50% inhibitory concentration (IC50) in assay [10] was 800 pM.
For the compound `CCC(CC)(C(=O)N[C@@H]1C[C@@H]2C[C@](c3cccc(O)c3)(C1)[C@@H](C)CN2CCCc1ccccc1)c1ccccc1`, in assay [1], the Activity stood at 61%. In addition, the Ke in assay [2] came out at 11.7 nM; in assay [3], 0.2 nM; in [4], 14.6 nM. The Ratio Ke turned out to be 59 in assay [5] and 74 in assay [6]. Also, the outcome in assay [7], in assay [8] and in assay [9] was inactive. Also, in [10], the IC50 was found to be 1800 pM.
`C[C@@H](C(=O)N[C@@H]1C[C@@H]2C[C@](c3cccc(O)c3)(C1)[C@@H](C)CN2CCCc1ccccc1)c1ccccc1`: the Activity in [1] was 78%. Further, the values for the Ke in assay [2], in [3] and in [4] were 9.6 nM, 0.14 nM and 8.1 nM, respectively. Moreover, the Ratio Ke in [5] turned out to be 69; in assay [6], 58. For the same compound, the outcome in assay [7], in assay [8] and in [9] was inactive. For the same compound, in [10], the IC50 was 150 pM.
`Cc1ccccc1/C=C/CN1C[C@H](C)[C@@]2(c3cccc(O)c3)C[C@H](NC(=O)C(C)(C)c3ccccc3)C[C@@H]1C2`: in assay [1], the Activity was determined as 70%. The figures for the Ke in assay [2], in [3] and in assay [4] were 1.02 nM, 0.47 nM and 6.7 nM, respectively. Besides, the Ratio Ke came to 2.2 in assay [5] and 14 in assay [6]. The result in assay [7], in assay [8] and in assay [9] was inactive. Besides, the IC50 in assay [10] was found to be 120 pM.
As for `C[C@H]1CN(CCCc2ccccc2)[C@@H]2C[C@@H](NC(=O)C3(c4ccsc4)CCCC3)C[C@@]1(c1cccc(O)c1)C2`, the Activity in assay [1] amounted to 86%. The values for the Ke in [2], in assay [3] and in assay [4] were 2.07 nM, 0.24 nM and 7.77 nM, respectively. The Ratio Ke is 8.8 in assay [5] and 33 in assay [6]. The outcome in assay [7], in [8] and in assay [9] was inactive. Also, the IC50 in assay [10] was 450 pM.
For the compound `C[C@H]1CN(CCCc2ccccc2)[C@@H]2C[C@@H](NC(=O)C3(c4ccccc4)CCC3)C[C@@]1(c1cccc(O)c1)C2`, in assay [1], the Activity was determined as 65%. The Ke in assay [2] turned out to be 10.6 nM; in assay [3], 0.17 nM; in assay [4], 16 nM. The Ratio Ke in assay [5] amounted to 62; in assay [6], 94. Also, the result in [7], in assay [8] and in assay [9] was inactive. Further, the IC50 in assay [10] came to 420 pM.
`C[C@H]1CN(C/C=C/c2ccccc2)[C@@H]2C[C@@H](NC(=O)C(C)(C)c3ccccc3)C[C@@]1(c1cccc(O)c1)C2`: the Activity in [1] was 78%. Also, the results for the Ke in assay [2], in assay [3] and in assay [4] were 1.9 nM, 0.81 nM and 15.8 nM, respectively. Besides, the Ratio Ke in [5] turned out to be 2.4; in [6], 20. In addition, the result in assay [7], in assay [8] and in assay [9] was inactive. Besides, the IC50 in [10] worked out at 720 pM.
As for `C[C@H]1CN(CCOc2ccccc2)[C@@H]2C[C@@H](NC(=O)C(C)(C)c3ccccc3)C[C@@]1(c1cccc(O)c1)C2`, the Activity in assay [1] worked out at 83%. The Ke in assay [2] came to 11.4 nM; in [3], 0.87 nM; in [4] it was 96.3 nM. For the same compound, the figures for the Ratio Ke in assay [5] and in [6] were 13 and 111, respectively. Also, the result in assay [7], in [8] and in assay [9] was inactive. The IC50 in assay [10] turned out to be 1400 pM.
In the case of `C[C@H]1CN(CCCc2ccccc2)[C@@H]2C[C@@H](NC(=O)C3(c4ccc5ccccc5c4)CCCC3)C[C@@]1(c1cccc(O)c1)C2`, the Activity in assay [1] was determined as 69%. The Ke in assay [2] turned out to be 35 nM; in assay [3], 0.75 nM; in [4] it was 56.1 nM. Besides, the Ratio Ke worked out at 47 in assay [5] and 75 in assay [6]. Moreover, the outcome in assay [7], in assay [8] and in assay [9] was inactive. In assay [10], the IC50 was found to be 7700 pM.
As to `C[C@H]1CN(CCCc2ccccc2)[C@@H]2C[C@@H](NC(=O)C3(c4ccc(F)cc4)CCCC3)C[C@@]1(c1cccc(O)c1)C2`, the Activity in [1] came out at 72%. Also, the Ke in assay [2] is 9.1 nM; in assay [3] it was 0.26 nM; in [4] it was 4.5 nM. The Ratio Ke in [5] came to 35; in [6] it was 17. The outcome in [7], in assay [8] and in assay [9] was inactive. In addition, the IC50 in assay [10] was determined as 450 pM.
For `C[C@H]1CN(CCCc2ccccc2)[C@@H]2C[C@@H](NC(=O)C3(c4ccccc4)CCCCCC3)C[C@@]1(c1cccc(O)c1)C2`, in assay [1], the Activity was found to be 70%. For the same compound, the Ke in assay [2] was 24.4 nM; in assay [3], 0.26 nM; in assay [4], 17.5 nM. Further, the figures for the Ratio Ke in assay [5] and in assay [6] were 93 and 67, respectively. Further, the outcome in assay [7], in assay [8] and in assay [9] was inactive. For the same compound, in assay [10], the IC50 is 390 pM.
As to `Oc1ccc2c3c1O[C@H]1c4[nH]c5ccccc5c4C[C@@]4(O)[C@@H](C2)N(CC2CC2)CC[C@]314`, the Ratio Ke in assay [5] came out at 157; in assay [6] it was 77. Moreover, the result in assay [7], in assay [8] and in assay [9] was inactive.

(Values after ChEMBL document CHEMBL1146887 (J Med Chem, 2006).)
